Published values collected from several papers.
Lines come from different studies, so protocols differ.
Target: Aurora kinase A (AURKA, Homo sapiens, UniProt O14965)
Sequence (O14965 1-403, as in one of the studies): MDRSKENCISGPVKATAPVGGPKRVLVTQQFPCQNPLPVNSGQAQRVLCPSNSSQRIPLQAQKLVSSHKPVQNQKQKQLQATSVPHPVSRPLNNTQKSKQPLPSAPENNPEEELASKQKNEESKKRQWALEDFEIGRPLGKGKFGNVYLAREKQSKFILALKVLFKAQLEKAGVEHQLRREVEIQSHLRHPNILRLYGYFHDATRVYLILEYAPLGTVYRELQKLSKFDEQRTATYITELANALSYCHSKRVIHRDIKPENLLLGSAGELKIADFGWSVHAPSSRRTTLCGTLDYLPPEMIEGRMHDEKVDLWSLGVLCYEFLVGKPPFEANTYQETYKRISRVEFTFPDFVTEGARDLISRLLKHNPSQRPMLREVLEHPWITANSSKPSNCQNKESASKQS

SMILES | test | conditions | quantity | result
N#Cc1ccc(NC(=O)Nc2ccccc2)cc1 | cell-free assay, competition with immobilised ligand | 25 µM | remaining binding | 80%
C#Cc1cc(-c2cc(Nc3nc(N[C@@H](C)c4ccc(F)cn4)ncc3Cl)n[nH]2)ccc1C=O | enzyme activity, inhibitor | 0.2 µM | inhibition | 82%
COc1ccc2oc(-c3ccc4nc(N)oc4c3)c/c(=N\c3ccccc3NC(=O)CCN)c2c1 | binding | 1 µM | remaining binding | 98%
C=CC(=O)N1CCC([C@@H]2CCNc3c(C(N)=O)c(-c4ccc(Oc5ccccc5)cc4)nn32)CC1 | enzyme activity, inhibitor | 1 µM | inhibition | 1%
C1=C/COCc2cc(ccc2OCCN2CCCC2)Nc2nccc(n2)-c2cccc(c2)COC/1 | binding | 0.1 µM | remaining binding | 81%
CC(=O)ON=C1C=CC(=C(C#N)c2ccccc2)C=C1 | enzyme activity, inhibitor, ADP detection | 20 µM | activity vs control | 66%
C[C@H]1CC[C@H](n2c3cnccc3c3cnc(Nc4ccc5c(n4)CCN(C(=O)CO)C5)nc32)CC1 | cell-free assay, competition with immobilised ligand | 1 µM | remaining binding | 100%
CCCCC(=O)Nc1ccc(-c2ccc3ncn(CCC)c(=O)c3c2)cn1 | binding, competition with immobilised ligand | 0.5 µM | remaining binding | 100%
C=CC(=O)N1CCC[C@@H](n2nc(-c3ccc(Oc4ccccc4)cc3)c3c(N)ncnc32)C1 | enzyme activity, inhibitor | 1 µM | inhibition | 5%
CN1CCN(C(=O)c2ccc(NC(=O)Nc3ccc(N(C)c4ccnc(Nc5ccc(CS(C)(=O)=O)cc5)n4)cc3)cc2)CC1 | binding, competition with immobilised ligand | 1 µM | remaining binding | 0%
